Results reported in ChEMBL document CHEMBL1132255, “Structure-activity relationships for 5-substituted 1-phenylbenzimidazoles as selective inhibitors of the platelet-derived growth factor receptor” (J Med Chem, 1999).

What was measured:
[1] = biological target: Fibroblast growth factor receptor 1 (Homo sapiens, UniProt P11362); assay: Inhibition of [32P]ATP incorporated (phosphorylation) into glutamate-tyrosine copolymer substrate by human fibroblast growth factor receptor 1
Procedure, shortened: (§1)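 Enzymes were intracellular tyrosine kinase domain fragments (human FGFR-1 […], mouse PDGFR-β […]), 60–75 ng per reaction, in 25 mM HEPES pH 7.4 with 150 mM NaCl, 10 mM MnCl₂, 0.2 mM sodium orthovanadate, Glu-Tyr (4:1) random copolymer substrate and varied inhibitor. Reactions were started with [³²P]ATP (0.4 μCi), run 10 min at 25 °C and stopped with 15% TCA. IC50 was taken as the concentration reducing ³²P incorporation into the copolymer.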

[2] = biological target: Platelet-derived growth factor receptor beta (Mus musculus, UniProt P05622); assay: Inhibition of [32P]ATP incorporated (phosphorylation) into glutamate-tyrosine copolymer substrate by mouse platelet-derived growth factor receptor beta; procedure, shortened: as §1
[3] = biological target: T1, Platelet-derived growth factor receptor (PDGFr) (Rattus norvegicus, UniProt P20786+Q05030); assay: Inhibition of Platelet-derived growth factor receptor beta autophosphorylation in Rat aorta vascular smooth muscle cells(RAVSMC).
[4] = biological target: T1, Platelet-derived growth factor receptor (PDGFr); assay: Inhibition of Platelet-derived growth factor receptor beta autophosphorylation in Rat aorta vascular smooth muscle cells(RAVSMC)

Sequence of Fibroblast growth factor receptor 1 (P11362 whole entry, the tested form may be a part): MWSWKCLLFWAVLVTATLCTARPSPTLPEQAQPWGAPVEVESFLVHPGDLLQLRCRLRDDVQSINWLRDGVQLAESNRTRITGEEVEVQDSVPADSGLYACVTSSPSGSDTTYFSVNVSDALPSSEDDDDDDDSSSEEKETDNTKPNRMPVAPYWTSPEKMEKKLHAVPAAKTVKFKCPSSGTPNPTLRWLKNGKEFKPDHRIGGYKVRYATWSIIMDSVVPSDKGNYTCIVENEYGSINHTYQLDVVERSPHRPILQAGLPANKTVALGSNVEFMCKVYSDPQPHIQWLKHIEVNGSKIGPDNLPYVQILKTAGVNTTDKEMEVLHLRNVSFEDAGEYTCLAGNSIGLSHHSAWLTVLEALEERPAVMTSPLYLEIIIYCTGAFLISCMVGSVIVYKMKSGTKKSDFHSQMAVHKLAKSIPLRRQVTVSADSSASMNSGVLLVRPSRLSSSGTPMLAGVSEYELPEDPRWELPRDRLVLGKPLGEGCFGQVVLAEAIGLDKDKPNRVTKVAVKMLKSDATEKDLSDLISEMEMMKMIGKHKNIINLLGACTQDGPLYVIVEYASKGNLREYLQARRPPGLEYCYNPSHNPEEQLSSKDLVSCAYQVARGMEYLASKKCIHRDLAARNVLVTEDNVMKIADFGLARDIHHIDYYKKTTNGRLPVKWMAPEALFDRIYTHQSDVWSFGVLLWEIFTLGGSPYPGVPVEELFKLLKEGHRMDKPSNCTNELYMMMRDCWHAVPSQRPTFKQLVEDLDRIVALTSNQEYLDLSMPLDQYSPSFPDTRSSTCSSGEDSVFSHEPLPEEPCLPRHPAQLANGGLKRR
Sequence of Platelet-derived growth factor receptor beta (P05622 whole entry): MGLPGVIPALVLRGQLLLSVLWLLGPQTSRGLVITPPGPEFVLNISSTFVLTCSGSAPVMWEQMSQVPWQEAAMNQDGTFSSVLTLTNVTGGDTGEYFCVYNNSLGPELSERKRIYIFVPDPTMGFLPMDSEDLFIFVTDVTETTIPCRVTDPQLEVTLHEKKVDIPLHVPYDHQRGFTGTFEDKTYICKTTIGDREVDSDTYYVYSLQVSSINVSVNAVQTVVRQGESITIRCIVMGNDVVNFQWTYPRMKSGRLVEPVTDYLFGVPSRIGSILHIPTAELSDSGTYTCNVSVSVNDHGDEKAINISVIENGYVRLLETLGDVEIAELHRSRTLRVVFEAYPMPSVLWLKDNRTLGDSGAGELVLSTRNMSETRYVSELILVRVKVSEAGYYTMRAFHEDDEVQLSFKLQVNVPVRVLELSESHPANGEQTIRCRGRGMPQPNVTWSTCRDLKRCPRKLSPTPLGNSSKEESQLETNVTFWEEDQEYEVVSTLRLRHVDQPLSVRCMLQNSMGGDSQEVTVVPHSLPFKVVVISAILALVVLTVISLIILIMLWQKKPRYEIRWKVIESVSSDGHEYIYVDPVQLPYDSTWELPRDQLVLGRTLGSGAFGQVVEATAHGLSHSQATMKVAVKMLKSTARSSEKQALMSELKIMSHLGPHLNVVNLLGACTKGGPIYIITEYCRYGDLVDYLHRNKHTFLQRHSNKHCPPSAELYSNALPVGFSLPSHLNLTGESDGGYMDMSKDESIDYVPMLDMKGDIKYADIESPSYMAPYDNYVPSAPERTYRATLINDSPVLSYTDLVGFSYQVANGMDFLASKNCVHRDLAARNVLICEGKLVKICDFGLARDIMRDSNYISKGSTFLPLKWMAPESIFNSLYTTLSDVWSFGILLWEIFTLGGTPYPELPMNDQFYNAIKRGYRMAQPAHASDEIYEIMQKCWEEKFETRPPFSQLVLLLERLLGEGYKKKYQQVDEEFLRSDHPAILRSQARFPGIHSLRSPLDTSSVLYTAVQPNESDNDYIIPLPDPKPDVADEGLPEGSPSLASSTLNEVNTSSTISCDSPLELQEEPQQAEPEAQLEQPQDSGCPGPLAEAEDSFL

Row | IC50 [1] [nM] | IC50 [2] [nM] | IC50 [3] [nM] | IC50 [4] [nM] | SMILES
1 | > 50000 | > 50000 |  |  | C=CCOc1ccc2c(ncn2-c2ccccc2)c1Br
2 |  | 310 |  |  | OCC(O)COc1ccc2c(c1)ncn2-c1ccccc1 (stereo not drawn)
3 |  | 250 |  |  | CCCOc1ccc2c(c1)ncn2-c1ccccc1
4 |  | 650 |  |  | NCCOc1ccc2c(c1)ncn2-c1ccccc1
5 | > 50000 | > 50000 |  |  | COc1c(O)ccc2c1ncn2-c1ccccc1
6 |  | 450 |  |  | OCCCCOc1ccc2c(c1)ncn2-c1ccccc1
7 | 6800 | 160 |  |  | CN(C)CCCCOc1ccc2c(c1)ncn2-c1ccccc1
8 |  | 170 |  |  | c1ccc(-n2cnc3cc(OCCCN4CCOCC4)ccc32)cc1
9 | > 50000 |  |  |  | COc1ccc2c(ncn2-c2ccccc2)c1O
10 | 24000 | > 50000 |  |  | c1ccc(-n2cnc3cc(SCCCN4CCOCC4)ccc32)cc1
11 | 18000 | 320 |  |  | c1ccc(-n2cnc3cc(OCC4CO4)ccc32)cc1 (stereo not drawn)
12 | > 50000 | > 50000 |  |  | COc1ccc2c(ncn2-c2ccccc2)c1OC
13 | 25000 | 1000 |  |  | COc1cc2ncn(-c3ccccc3)c2cc1C=O
14 | 11000 | 370 |  |  | COc1cc2ncn(-c3ccccc3)c2cc1CO
15 | 26000 | 240 |  |  | CCOc1ccc2c(c1)ncn2-c1ccccc1
16 |  | 280 | 1360 |  | COc1ccc2c(c1)ncn2-c1ccc(N)cc1
17 |  | 14000 |  |  | Oc1cccc2c1ncn2-c1ccccc1
18 |  | 610 |  |  | C=CCOc1ccc2c(c1)ncn2-c1ccccc1
19 |  | 870 |  |  | COC(=O)c1cc2c(cc1OC)ncn2-c1ccccc1
20 | 27000 | 740 |  |  | CSc1ccc2c(c1)ncn2-c1ccccc1
21 | > 50000 | > 50000 |  |  | C=CCc1c(O)ccc2c1ncn2-c1ccccc1
22 | > 50000 | > 50000 |  |  | Oc1ccc2c(ncn2-c2ccccc2)c1Br
23 |  | 730 |  | 790 | c1ccc(-n2cnc3cc(OCCN4CCOCC4)ccc32)cc1
24 |  | 150 |  |  | CN(C)CCCOc1ccc2c(c1)ncn2-c1ccccc1
